Experimental data taken from ChEMBL document CHEMBL4765317, “Novel bacterial topoisomerase inhibitors derived from isomannide” (Eur J Med Chem, 2020).
In brackets after ≈: the same amount, converted by molar mass.

Experiments:
[1] = biological target: 5-hydroxytryptamine receptor 2B (Homo sapiens) (UniProt P41595); assay: Inhibition of recombinant human full length 5HT2B expressed in CHO-K1 cells at 100 uM incubated for 30 mins by TR-FRET assay relative to control; type: cell-based
How it was run: (§1)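 Off-target screen against a panel of 44 receptors, enzymes and transporters, run in duplicate at a single 100 µM concentration. Results are given as % inhibition. No concentration-response follow-up was done.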

Staphylococcus aureus [2] = assay: Potency index, ratio of MIC90 of ciprofloxacin to MIC90 of compound for antibacterial activity against Fluoroquinolone-resistant Staphylococcus aureus assessed as reduction in bacterial growth by CLSI based broth microdilution method; type: functional
[3] = biological target: Histamine H2 receptor (Homo sapiens) (UniProt P25021); assay: Inhibition of recombinant human full length histamine H2 receptor expressed in CHO-K1 cells using [125I] Aminopotentidine as […] at 100 uM incubated for 120 mins by scintillation counting method relative to control; type: cell-based; how it was run: as §1
Staphylococcus aureus [4] = assay: Antibacterial activity against methicillin-resistant Staphylococcus aureus DRL-3161 assessed as reduction in bacterial growth by CLSI based broth microdilution method; type: functional
Staphylococcus aureus [5] = assay: Antibacterial activity against Staphylococcus aureus 3527 assessed as reduction in bacterial growth by CLSI based broth microdilution method; type: functional
How it was run: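 Host is a multidrug-resistant MRSA clinical isolate (formerly 1095), the parent of an isogenic D83N gyrase mutant. MIC was read by CLSI broth microdilution and reported in µg/mL.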

[6] = Cytotoxicity against human HepaRG assessed as reduction in cell viability at 0.1 uM incubated for 24 hrs by Cell-Titer Glo assay; type: cell-based; conditions: HepaRG cells, read-out: INH
How it was run: (§2)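 ATP-based viability read-out in HepaRG cells over a five-point concentration series (0.01, 0.1, 1, 10, 100 µM). Results are given as % cytotoxicity at each concentration.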

CYP1A2 = CYP1A2 (Homo sapiens, UniProt P05177); assay: Inhibition of human liver microsome CYP1A2 at 10 uM in presence of NADPH incubated for 10 to 30 mins by LC-MS-MS analysis; type: ADME; conditions: human liver microsomes, time 10-30 min
CYP2D6 = CYP2D6 (Homo sapiens, UniProt P10635); assay: Inhibition of human liver microsome CYP2D6 at 10 uM in presence of NADPH incubated for 10 to 30 mins by LC-MS-MS analysis; type: ADME; conditions: human liver microsomes, time 10-30 min
Streptococcus pneumoniae = assay: Antibacterial activity against penicillin-resistant Streptococcus pneumoniae LSI-4246 assessed as reduction in bacterial growth by CLSI based broth microdilution method; type: functional
[7] = Permeability across basolateral to apical side in human Caco2 cells at 10 uM by LC-MS/MS analysis; type: ADME, cell-based; conditions: Caco-2, read-out: permeability
[8] = Cytotoxicity against human HepaRG assessed as reduction in cell viability at 1 uM incubated for 24 hrs by Cell-Titer Glo assay; type: cell-based; conditions: HepaRG cells, read-out: INH; how it was run: as §2
CYP2B6 = CYP2B6 (Homo sapiens, UniProt P20813); assay: Inhibition of human liver microsome CYP2B6 at 10 uM in presence of NADPH incubated for 10 to 30 mins by LC-MS-MS analysis; type: ADME; conditions: human liver microsomes, time 10-30 min
[9] = Inhibition of Staphylococcus aureus DNA gyrase using relaxed pBR322 DNA as substrate incubated for 30 mins by agarose gel electrophoresis method
[10] = biological target: Sodium channel protein type 5 subunit alpha (Homo sapiens, UniProt Q14524); assay: Activation of recombinant human Nav1.5 late expressed in human HEK293 cells assessed as activation of late current at 30 uM by automated Qpatch clamp assay relative to control; type: ADME, cell-based; conditions: hek293, 30 µM
How it was run: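 Part of an eight-assay CiPA panel run in duplicate on an automated QPatch HT patch-clamp system at 3, 30 and 100 µM. Test compound came from a 30 mM DMSO stock. Records were filtered for seal quality, seal drop and current amplitude, and mean percent values are reported.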

Enterococcus faecium [11] = assay: Antibacterial activity against Vancomycin-resistant Enterococcus faecium LSI-3340 assessed as reduction in bacterial growth by CLSI based broth microdilution method; type: functional
Enterococcus faecium [12] = assay: Antibacterial activity against Vancomycin-susceptible Enterococcus faecium DRL-4193 assessed as reduction in bacterial growth by CLSI based broth microdilution method; type: functional
CYP3A4 [13] = biological target: T1, CYP3A4 (Homo sapiens, UniProt P08684); assay: Inhibition of human liver microsome CYP3A4 at 10 uM in presence of NADPH incubated for 10 to 30 mins by LC-MS-MS analysis; values are per cent of control; conditions: human liver microsomes
[14] = biological target: Voltage-gated inwardly rectifying potassium channel KCNH2 (Homo sapiens, UniProt Q12809); assay: Inhibition of human ERG
Enterococcus faecalis = assay: Antibacterial activity against Enterococcus faecalis ATCC 29212 assessed as reduction in bacterial growth by CLSI based broth microdilution method; type: functional
[15] = biological target: Sodium channel protein type 2 subunit alpha (Homo sapiens) (UniProt Q99250); assay: Inhibition of recombinant human full length Nav1.2 expressed in CHO-K1 cells at 100 uM by manual patch clamp assay relative to control; type: cell-based; how it was run: as §1
CYP3A4 [16] = biological target: T1, CYP3A4; assay: Residual activity of human liver microsome CYP3A4 at 0.1 uM in presence of NADPH incubated for 10 to 30 mins by LC-MS-MS analysis; conditions: human liver microsomes
[17] = Metabolic stability in mouse liver microsomes assessed as half life at 10 uM incubated for 5 mins followed by NADPH addition and measured upto 60 mins by LC-MS analysis; type: ADME, Microsome; conditions: time 65 min
CYP3A4 [18] = biological target: T1, CYP3A4; assay: Residual activity of human liver microsome CYP3A4 at 3 uM in presence of NADPH incubated for 10 to 30 mins by LC-MS-MS analysis; conditions: human liver microsomes
KCNQ1 = KCNQ1 (Homo sapiens, UniProt P51787); assay: Inhibition of recombinant human KCNQ1 expressed in CHO-K1 cells at 3 uM by automated Qpatch clamp assay relative to control; type: ADME, cell-based; conditions: CHO-K1 cells expressing recombinant human KCNQ1
How it was run: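 KCNQ1/hminK current recorded in duplicate on an automated QPatch HT at 3, 30 and 100 µM, from a 30 mM DMSO stock. Records were filtered for seal quality, seal drop and current amplitude. Peak outward current was evoked by a step to 60 mV. Block is the test-compound amplitude divided by control, where control is the mean over 15 s at the end of the control period. Chromanol 293B was the positive control.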

[19] = Aqueous solubility of compound at 100 uM incubated for 90 mins by LC-MS/MS analysis; type: physicochemical; conditions: buffer
How it was run: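 Kinetic solubility measured in buffered aqueous solution at pH 7.4.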

CYP3A4 [20] = biological target: T1, CYP3A4; assay: Residual activity of human liver microsome CYP3A4 at 1 uM in presence of NADPH incubated for 10 to 30 mins by LC-MS-MS analysis; conditions: human liver microsomes

T1 sequence (P08684 whole entry): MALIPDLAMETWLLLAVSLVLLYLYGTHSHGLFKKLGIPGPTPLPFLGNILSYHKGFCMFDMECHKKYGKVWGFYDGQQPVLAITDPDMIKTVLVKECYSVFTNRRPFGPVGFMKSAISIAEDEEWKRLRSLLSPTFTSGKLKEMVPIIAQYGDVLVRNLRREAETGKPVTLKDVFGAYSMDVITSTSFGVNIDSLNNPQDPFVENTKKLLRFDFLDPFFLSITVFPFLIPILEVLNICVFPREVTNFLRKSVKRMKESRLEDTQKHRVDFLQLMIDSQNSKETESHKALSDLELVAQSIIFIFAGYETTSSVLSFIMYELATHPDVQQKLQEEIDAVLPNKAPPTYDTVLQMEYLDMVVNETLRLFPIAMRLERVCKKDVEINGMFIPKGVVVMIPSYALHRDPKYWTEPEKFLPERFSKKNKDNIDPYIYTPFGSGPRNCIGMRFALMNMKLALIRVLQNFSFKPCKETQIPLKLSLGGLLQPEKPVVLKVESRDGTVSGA
Chain of Voltage-gated inwardly rectifying potassium channel KCNH2 (Q12809 whole entry): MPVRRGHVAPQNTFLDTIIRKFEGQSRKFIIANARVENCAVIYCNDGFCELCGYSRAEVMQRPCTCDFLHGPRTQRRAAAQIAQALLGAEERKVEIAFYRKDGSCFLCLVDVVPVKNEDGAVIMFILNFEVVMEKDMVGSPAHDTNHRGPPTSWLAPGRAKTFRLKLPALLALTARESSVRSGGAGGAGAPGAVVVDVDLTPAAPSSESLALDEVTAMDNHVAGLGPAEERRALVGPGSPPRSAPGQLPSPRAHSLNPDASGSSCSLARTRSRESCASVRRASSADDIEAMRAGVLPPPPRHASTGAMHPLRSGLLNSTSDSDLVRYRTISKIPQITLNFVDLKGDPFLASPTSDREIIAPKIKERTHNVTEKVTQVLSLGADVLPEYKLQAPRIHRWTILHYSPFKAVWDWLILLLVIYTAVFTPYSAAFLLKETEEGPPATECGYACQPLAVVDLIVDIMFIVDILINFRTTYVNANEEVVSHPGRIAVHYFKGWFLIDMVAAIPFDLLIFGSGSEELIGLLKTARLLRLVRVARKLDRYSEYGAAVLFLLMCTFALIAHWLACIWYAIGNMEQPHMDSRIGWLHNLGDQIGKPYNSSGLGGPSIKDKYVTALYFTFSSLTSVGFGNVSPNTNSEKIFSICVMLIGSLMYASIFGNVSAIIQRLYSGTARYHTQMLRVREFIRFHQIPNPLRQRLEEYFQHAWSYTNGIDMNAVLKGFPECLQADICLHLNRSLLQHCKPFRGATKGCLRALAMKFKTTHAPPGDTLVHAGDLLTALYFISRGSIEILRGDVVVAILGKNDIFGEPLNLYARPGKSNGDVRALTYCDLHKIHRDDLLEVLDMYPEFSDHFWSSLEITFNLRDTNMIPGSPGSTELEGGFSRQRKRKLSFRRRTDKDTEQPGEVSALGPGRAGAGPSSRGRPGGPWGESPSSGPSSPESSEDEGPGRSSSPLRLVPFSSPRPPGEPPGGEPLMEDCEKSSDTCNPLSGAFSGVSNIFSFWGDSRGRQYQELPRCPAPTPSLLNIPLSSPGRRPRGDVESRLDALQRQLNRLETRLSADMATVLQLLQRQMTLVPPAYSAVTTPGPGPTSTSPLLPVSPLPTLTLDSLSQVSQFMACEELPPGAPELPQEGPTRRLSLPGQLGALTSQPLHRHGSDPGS
Chain of Sodium channel protein type 2 subunit alpha (Homo sapiens) (Q99250 whole entry, looked up): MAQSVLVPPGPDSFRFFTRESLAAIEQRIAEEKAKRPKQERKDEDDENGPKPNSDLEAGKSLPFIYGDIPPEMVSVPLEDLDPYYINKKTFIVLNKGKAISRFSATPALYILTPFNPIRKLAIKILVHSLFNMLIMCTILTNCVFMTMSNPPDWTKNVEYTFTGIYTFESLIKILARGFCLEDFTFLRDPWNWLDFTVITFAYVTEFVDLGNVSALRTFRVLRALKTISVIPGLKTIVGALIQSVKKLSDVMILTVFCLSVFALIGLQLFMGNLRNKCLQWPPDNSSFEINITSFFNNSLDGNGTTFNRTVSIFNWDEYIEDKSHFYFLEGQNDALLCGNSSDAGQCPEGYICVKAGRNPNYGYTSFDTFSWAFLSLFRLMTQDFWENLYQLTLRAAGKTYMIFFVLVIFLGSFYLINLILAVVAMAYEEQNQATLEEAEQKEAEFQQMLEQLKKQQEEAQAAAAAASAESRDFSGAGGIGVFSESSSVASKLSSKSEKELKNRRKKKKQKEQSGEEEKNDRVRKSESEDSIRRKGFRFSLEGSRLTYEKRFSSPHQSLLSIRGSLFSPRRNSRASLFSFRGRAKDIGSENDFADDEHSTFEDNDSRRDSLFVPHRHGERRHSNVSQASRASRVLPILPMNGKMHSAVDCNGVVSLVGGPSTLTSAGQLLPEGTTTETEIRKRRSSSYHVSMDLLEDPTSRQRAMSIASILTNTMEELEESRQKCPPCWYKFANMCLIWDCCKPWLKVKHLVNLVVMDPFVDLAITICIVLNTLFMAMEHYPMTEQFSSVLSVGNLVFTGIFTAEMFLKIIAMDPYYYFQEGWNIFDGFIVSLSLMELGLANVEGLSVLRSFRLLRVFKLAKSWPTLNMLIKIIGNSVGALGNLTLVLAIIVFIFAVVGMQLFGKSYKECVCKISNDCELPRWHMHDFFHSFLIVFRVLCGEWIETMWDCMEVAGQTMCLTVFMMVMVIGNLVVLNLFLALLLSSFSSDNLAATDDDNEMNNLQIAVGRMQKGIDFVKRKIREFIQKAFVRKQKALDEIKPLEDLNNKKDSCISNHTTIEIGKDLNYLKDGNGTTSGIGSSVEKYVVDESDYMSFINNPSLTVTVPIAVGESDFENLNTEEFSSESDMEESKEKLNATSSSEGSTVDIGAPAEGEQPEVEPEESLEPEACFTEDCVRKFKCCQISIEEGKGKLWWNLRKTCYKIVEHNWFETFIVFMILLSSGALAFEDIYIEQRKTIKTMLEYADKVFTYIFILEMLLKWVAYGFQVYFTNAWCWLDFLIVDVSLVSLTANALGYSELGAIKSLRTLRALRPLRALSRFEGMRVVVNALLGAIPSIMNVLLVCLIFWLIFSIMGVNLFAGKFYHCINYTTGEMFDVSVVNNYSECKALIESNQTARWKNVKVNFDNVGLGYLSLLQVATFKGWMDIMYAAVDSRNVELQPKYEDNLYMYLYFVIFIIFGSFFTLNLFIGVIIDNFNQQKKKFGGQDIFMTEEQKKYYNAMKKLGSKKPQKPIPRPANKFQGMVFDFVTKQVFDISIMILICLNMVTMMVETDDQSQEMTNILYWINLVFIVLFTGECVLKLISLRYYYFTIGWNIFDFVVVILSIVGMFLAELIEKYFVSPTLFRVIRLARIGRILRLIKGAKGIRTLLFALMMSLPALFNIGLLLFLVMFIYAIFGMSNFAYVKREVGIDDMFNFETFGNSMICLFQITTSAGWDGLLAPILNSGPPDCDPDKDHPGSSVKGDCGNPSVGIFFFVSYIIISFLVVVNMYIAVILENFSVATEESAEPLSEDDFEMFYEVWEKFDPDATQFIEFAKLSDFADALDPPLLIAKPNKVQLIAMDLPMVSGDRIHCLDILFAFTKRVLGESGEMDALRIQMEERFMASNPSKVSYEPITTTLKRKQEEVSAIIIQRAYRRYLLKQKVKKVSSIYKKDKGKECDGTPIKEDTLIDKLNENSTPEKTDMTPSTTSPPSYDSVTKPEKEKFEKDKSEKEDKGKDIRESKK
Chain of CYP1A2 (P05177 whole entry): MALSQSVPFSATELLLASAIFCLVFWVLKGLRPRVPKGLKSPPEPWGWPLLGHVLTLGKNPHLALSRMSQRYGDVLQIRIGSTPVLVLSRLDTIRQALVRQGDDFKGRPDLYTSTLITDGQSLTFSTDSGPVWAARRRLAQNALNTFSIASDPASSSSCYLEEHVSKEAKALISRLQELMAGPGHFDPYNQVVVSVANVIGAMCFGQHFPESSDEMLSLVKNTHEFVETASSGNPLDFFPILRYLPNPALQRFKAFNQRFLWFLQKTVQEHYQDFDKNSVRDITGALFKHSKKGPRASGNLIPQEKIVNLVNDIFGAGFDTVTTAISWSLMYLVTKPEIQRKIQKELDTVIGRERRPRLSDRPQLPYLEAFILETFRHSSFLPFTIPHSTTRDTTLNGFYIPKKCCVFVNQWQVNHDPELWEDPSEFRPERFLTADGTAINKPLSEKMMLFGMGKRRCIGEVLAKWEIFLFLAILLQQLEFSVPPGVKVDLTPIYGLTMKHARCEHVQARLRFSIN
Chain of 5-hydroxytryptamine receptor 2B (Homo sapiens) (P41595 whole entry): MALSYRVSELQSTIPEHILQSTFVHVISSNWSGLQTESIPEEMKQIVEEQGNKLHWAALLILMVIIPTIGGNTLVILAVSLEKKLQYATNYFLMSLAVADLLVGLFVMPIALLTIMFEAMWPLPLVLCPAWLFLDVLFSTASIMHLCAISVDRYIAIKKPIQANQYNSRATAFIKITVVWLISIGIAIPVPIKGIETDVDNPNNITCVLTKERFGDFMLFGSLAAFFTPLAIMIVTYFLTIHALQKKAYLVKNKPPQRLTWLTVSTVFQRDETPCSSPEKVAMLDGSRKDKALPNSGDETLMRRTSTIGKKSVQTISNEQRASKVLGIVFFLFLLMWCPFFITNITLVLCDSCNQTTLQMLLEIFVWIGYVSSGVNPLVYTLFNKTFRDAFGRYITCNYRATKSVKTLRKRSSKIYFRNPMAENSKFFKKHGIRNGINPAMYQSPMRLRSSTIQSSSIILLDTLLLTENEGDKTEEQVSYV
Chain of Histamine H2 receptor (Homo sapiens) (P25021 whole entry): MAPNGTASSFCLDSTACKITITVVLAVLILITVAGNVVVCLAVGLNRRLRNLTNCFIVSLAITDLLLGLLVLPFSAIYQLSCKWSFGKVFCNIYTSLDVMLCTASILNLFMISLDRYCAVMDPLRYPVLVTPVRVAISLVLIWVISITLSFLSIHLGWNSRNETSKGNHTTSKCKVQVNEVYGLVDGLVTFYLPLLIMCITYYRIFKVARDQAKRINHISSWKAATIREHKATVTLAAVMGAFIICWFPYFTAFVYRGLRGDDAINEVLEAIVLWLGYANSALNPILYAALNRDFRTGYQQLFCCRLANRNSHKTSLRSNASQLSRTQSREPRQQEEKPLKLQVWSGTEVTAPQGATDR

Q: For `COc1ccc2ncc(F)c(CC[C@@]3(O)CO[C@@H]4[C@@H](NCc5cc6c(cn5)OCCO6)CO[C@@H]43)c2n1`, which inhibition [1] is on record?
A: 95%

Q: And the Ratio (Staphylococcus aureus [2])?
A: 16

Q: And the inhibition [3]?
A: 51%

Q: What about the MIC (Staphylococcus aureus [4]) of the same molecule?
A: 1 µg/mL (≈ 2.01 µM)

Q: What about the MIC (Staphylococcus aureus [5]) of the same molecule?
A: 2 µg/mL (≈ 4.01 µM)

Q: And the cytotoxicity at 24 h, 0.1 µM [6]?
A: 4%

Q: What about the inhibition at 10 µM (CYP1A2) of the same molecule?
A: < 50%

Q: What about the inhibition at 10 µM (CYP2D6) of the same molecule?
A: < 50%

Q: What about the MIC (Streptococcus pneumoniae) of the same molecule?
A: ≤ 0.12 µg/mL

Q: And the Papp B→A at 10 µM [7]?
A: 85.3 ×10⁻⁶ cm/s

Q: What about the cytotoxicity at 24 h, 1 µM [8] of the same molecule?
A: 9%

Q: What about the inhibition at 10 µM (CYP2B6) of the same molecule?
A: < 50%

Q: And the IC50 [9]?
A: 0.53 µM

Q: And the Activity [10]?
A: 7.7%

Q: And the MIC (Enterococcus faecium [11])?
A: 0.25 µg/mL (≈ 0.501 µM)

Q: And the MIC (Enterococcus faecium [12])?
A: 2 µg/mL (≈ 4.01 µM)

Q: What about the residual activity at 10 µM (CYP3A4 [13]) of the same molecule?
A: 49.5%

Q: What about the IC50 [14] of the same molecule?
A: 66 µM

Q: And the MIC (Enterococcus faecalis)?
A: 2 µg/mL (≈ 4.01 µM)

Q: What about the inhibition [15] of the same molecule?
A: 78%

Q: What about the residual activity at 0.1 µM (CYP3A4 [16]) of the same molecule?
A: 97%

Q: And the half-life at 10 µM [17]?
A: 3 min

Q: What about the residual activity at 3 µM (CYP3A4 [18]) of the same molecule?
A: 60.4%

Q: And the inhibition at 3 µM (KCNQ1)?
A: -2.9%

Q: And the solubility at […], 100 µM [19]?
A: 76.2 µM (≈ 38 µg/mL)

Q: And the residual activity at 1 µM (CYP3A4 [20])?
A: 60.4%
